Experimental data pooled from the literature.
Each line is one published result; the experiments were not run side by side. pIC50, pKi: −log10 of the molar value.
Target: 5-hydroxytryptamine receptor 1A (HTR1A, Homo sapiens, UniProt P08908)
Sequence (P08908 1-422, as in one of the studies): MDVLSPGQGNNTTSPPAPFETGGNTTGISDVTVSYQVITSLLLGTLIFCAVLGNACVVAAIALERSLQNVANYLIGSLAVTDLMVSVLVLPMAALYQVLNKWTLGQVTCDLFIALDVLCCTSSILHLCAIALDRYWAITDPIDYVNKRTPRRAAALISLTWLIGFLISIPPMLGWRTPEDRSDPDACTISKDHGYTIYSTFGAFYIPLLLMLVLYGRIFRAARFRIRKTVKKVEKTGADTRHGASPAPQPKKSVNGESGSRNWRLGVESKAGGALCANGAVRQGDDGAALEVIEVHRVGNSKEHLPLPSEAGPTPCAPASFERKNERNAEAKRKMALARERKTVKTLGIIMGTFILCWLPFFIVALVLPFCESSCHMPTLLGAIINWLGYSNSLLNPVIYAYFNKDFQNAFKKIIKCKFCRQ

SMILES | assay | measurement | value
O=C1c2ccccc2CCN1CCCCN1CCN(c2cccc(Cl)c2Cl)CC1 | ligand displacement, radioligand | pKi | 8.82
CCCCN1CCC(COC(=O)c2ccc(N)c(OCF)c2)CC1 | cell-free assay, radioligand | pKi | < 5.00
CCNC(=O)c1cc2c(N3CCOC[C@@H]3C)ccnc2[nH]1 | cell-free assay, radioligand | pKi | < 5.00
CN(CCCCNC(=O)c1cc2ccccc2[nH]1)[C@@H]1Cc2cccc3[nH]c(=O)n(c23)C1 | ligand displacement, radioligand | pKi | 6.90
CCCC[C@H](NC(=O)[C@H](C)c1c(C)[nH]c2ccc(O)cc12)c1ncc(-c2cc3ccccc3nc2OC)[nH]1 | cell-free assay | pKi | 5.68
COc1ccccc1N1CCN(CCCCOc2ccc3c(c2)NC(=O)CC3)CC1 | ligand displacement, radioligand | pKi | 9.55
CCOc1c(O)cc(Br)c2c1CN1CCc3cc(OCC(F)F)c(O)cc3[C@@H]1C2 | cell-free assay, radioligand | pKi | 6.48
CN1CCCCC1CCN1c2ccccc2Sc2ccc([S+](C)[O-])cc21 (stereo not drawn) | ligand displacement, radioligand | pIC50 | 7.48
C[C@@H]1Cc2ccccc2N1C(=O)NCCCCN(C)[C@@H]1Cc2cccc3[nH]c(=O)n(c23)C1 | ligand displacement, radioligand | pKi | 7.48
